Assay outcomes from PubChem.
S1P4 agonist: human S1P4 receptor agonism; O95977; S1P4-expressing cell line, agonist reporter assay; activation, % at 4.98 µM; hit rate 0.35% among 220,000; AID 1509; in the data active means activation above about 11%;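 further: 0% = DMSO vehicle and 100% = reference agonist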
S1P3 antagonist: antagonists of human S1P3 receptor; inhibition, % at 4.98 µM; AID 485; hit rate 0.27% among 170,000; CHO S1P3 NFAT-BLA reporter, FRET fluorescence, antagonist mode;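 active means inhibition above the plate cutoff, the mean inhibition of test wells on that plate plus 3 SD, cut at about 28% in these data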;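 further: cells challenged with S1P at its EC80 of 0.8 µM; blue over green emission ratio from cleaved BLA substrate after 4 h stimulation; 0% = S1P-stimulated wells and 100% = unstimulated DMSO-only wells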
Biofilm kill mix: mixture kills Candida albicans biofilm cells; AID 1242; hit rate 0.02% among 120,000; inhibition, % at 7.6 µM; C. albicans biofilm persisters + clotrimazole, fluorescence viability; primary screen in compound mixtures of four per well;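 further: compounds exposed to preformed 24 h biofilms for 48 h; 0% = untreated biofilm control and 100% = clotrimazole plus chlorhexidine kill blank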
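Assay system: C. albicans biofilms / Medium: RPMI/MOPS medium, pH 7.0 / Schedule: biofilm formation 24 h, compound exposure 48 h, 37 °C / Measured by: Alamar Blue fluorescence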
Pf gametocyte: kills late stage P. falciparum gametocytes | P. falciparum stage V gametocytes, ATP luminescence, 24 h | inhibition, % at 10.9 µM | hit rate 0.065% among 150,000;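 active means inhibition above the mean plus 3 SD of compounds within the control limits, set per campaign, cut at about 38% in these data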;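 further: 0% = DMSO wells and 100% = medium only without gametocytes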
S1P4 antagonist: blocks the human S1P4 receptor; inhibition, % at 4.98 µM; O95977; AID 1510; hit rate 0.26% among 220,000; S1P4-expressing cells, antagonist mode, reporter read-out; in the data active means inhibition above about 29%;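 further: 0% = wells stimulated with agonist and 100% = vehicle wells without agonist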
S1P4 agonist cf: human S1P4 agonism, confirmation; S1P4 agonist cell-based reporter assay; hit rate 7% among 740; shares compounds with S1P4 agonist; activation, % at 4.98 µM; in the data active means activation above about 12%;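 further: 0% = vehicle and 100% = full reference agonist response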
S1P1 agonist: activates human S1P1, counter-screen for S1P4 agonists; shares compounds with S1P4 agonist; S1P1 agonist cell-based assay, activation; activation, % at 4.98 µM; hit rate 4% among 740; AID 1563; in the data active means activation above about 21%;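 further: 0% = vehicle wells and 100% = reference agonist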
Target sequence (P21453 whole entry, looked up): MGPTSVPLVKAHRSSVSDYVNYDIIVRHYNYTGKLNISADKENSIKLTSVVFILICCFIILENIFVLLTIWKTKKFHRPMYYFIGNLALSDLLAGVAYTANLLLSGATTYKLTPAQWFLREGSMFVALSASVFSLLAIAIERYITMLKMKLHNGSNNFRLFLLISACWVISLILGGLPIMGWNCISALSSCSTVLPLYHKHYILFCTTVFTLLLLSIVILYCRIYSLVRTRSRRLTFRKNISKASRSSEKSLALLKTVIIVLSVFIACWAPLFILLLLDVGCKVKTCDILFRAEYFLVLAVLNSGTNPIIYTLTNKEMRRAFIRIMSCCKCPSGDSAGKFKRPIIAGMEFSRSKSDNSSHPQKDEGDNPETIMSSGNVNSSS
* marks the source's active call; other numbers are inactive results. An excerpt weighted towards active compounds, which were near 0.77% of everything screened.

How did N#C/C(=C\c1cccs1)C(=O)c1ccccc1Cl do in these assays?
S1P4 agonist: 36*; S1P3 antagonist: 2; Biofilm kill mix: 20; Pf gametocyte: -9; S1P4 antagonist: 24; S1P4 agonist cf: -2; S1P1 agonist: -9

Results for O=C(Nc1ccccc1)C1=C[C@H](c2csc3ccccc23)C[C@H](OCc2ccc(CO)cc2)O1 ?
S1P4 agonist: 16*; S1P3 antagonist: -10; Biofilm kill mix: 17; S1P4 antagonist: -19; S1P4 agonist cf: -1; S1P1 agonist: 0

What do the screens show for `COc1ccc(C)cc1NC(=O)c1ccc2c(SCC(=O)O)c3c(nc2c1)CCCC3`?
S1P4 agonist: 45*; S1P3 antagonist: -20; Biofilm kill mix: 9; Pf gametocyte: -6; S1P4 antagonist: -12; S1P4 agonist cf: -2; S1P1 agonist: -3

How did CC1=NNC(=O)C1CC(=O)N/N=C/C=C/c1ccccc1 (stereo not given) do in these assays?
S1P4 agonist: 1; S1P3 antagonist: -2; Biofilm kill mix: 13; Pf gametocyte: -9; S1P4 antagonist: -16

How did CC(C)S(=O)(=O)c1csc(C(=O)Nc2ccc(F)cc2)c1N do in these assays?
S1P4 agonist: 3; S1P3 antagonist: 8; Biofilm kill mix: 16; Pf gametocyte: -13; S1P4 antagonist: 5

How did COc1ccc2ncc(OC(C)=O)cc2c1 do in these assays?
S1P4 agonist: 0; S1P3 antagonist: -13; Biofilm kill mix: 8; S1P4 antagonist: -23

Results for Cc1cc(N2CCCC(C(=O)Nc3cccc(Cl)c3)C2)n2ncnc2n1 (stereo not given) ?
S1P4 agonist: 1; S1P3 antagonist: 13; Biofilm kill mix: 24; Pf gametocyte: 19; S1P4 antagonist: 11

What do the screens show for `COc1ccc(C2CC(c3cccs3)=NN2c2ccc(C=O)cc2)cc1` (stereo not given)?
S1P4 agonist: 23*; S1P3 antagonist: 17; Biofilm kill mix: 16; Pf gametocyte: -24; S1P4 antagonist: -6; S1P4 agonist cf: 17*; S1P1 agonist: 21*

Results for CCCCC(=O)NC(=S)Nc1nnn(CCC)n1 ?
S1P4 agonist: 179*; S1P3 antagonist: -18; Biofilm kill mix: 2; Pf gametocyte: 3; S1P4 antagonist: 7; S1P4 agonist cf: -2; S1P1 agonist: -6

How did CC(C)c1nc(SCC(=O)Nc2c[nH]c(=O)[nH]c2=O)c2cnn(-c3ccccc3)c2n1 do in these assays?
S1P4 agonist: 1; S1P3 antagonist: -13; Biofilm kill mix: -1; Pf gametocyte: -22; S1P4 antagonist: 7

What do the screens show for `Cc1ccc(N=c2oc3cc(O)ccc3cc2C(N)=O)cc1`?
S1P4 agonist: 35*; S1P3 antagonist: 29; Pf gametocyte: -5; S1P4 antagonist: -55; S1P4 agonist cf: 4; S1P1 agonist: 2

How did C=CCn1c(SCC(=O)Nc2nnc(CC)s2)nnc1-c1ccco1 do in these assays?
S1P4 agonist: 29*; S1P3 antagonist: -9; Pf gametocyte: 15; S1P4 antagonist: -15; S1P4 agonist cf: -1; S1P1 agonist: 1

Results for O=C(Cn1cncn1)NCc1ccc(Cl)cc1 ?
S1P4 agonist: 13*; S1P3 antagonist: -1; Biofilm kill mix: 10; S1P4 antagonist: -11; S1P4 agonist cf: -2; S1P1 agonist: -6

Results for CN(C)c1ccc(/C=C2\CCC/C(=C\c3ccccc3)C2=O)cc1 ?
S1P4 agonist: 2; S1P3 antagonist: 5; Biofilm kill mix: 10; Pf gametocyte: -14; S1P4 antagonist: -10

What do the screens show for `O=[N+]([O-])c1ccccc1/C=N\N1CCN(Cc2ccccc2Cl)CC1`?
Pf gametocyte: 4

Results for CCc1cccc(CC)c1NC(=O)COC(=O)c1ccc2c(c1)S(=O)(=O)c1ccccc1C2=O ?
S1P4 agonist: 12*; S1P3 antagonist: -2; Biofilm kill mix: 22; S1P4 antagonist: -21; S1P4 agonist cf: -1; S1P1 agonist: 0

Results for CCN(c1ccccc1)S(=O)(=O)c1cc([N+](=O)[O-])ccc1N ?
S1P4 agonist: 17*; S1P3 antagonist: -2; Biofilm kill mix: 3; Pf gametocyte: -37; S1P4 antagonist: -8; S1P4 agonist cf: 19*; S1P1 agonist: -5

What do the screens show for `Cc1cc(C)nc(-n2nc(C)cc2NC(=O)CNCc2ccccc2)n1`?
S1P4 agonist: -2; S1P4 antagonist: -12

How did O=C(Cn1ncc2c1-c1ccccc1OC2)N1CCN(Cc2ccccc2)CC1 do in these assays?
S1P4 agonist: 0; S1P3 antagonist: 4; Biofilm kill mix: 24; Pf gametocyte: 1; S1P4 antagonist: 9

How did Cc1ccccc1NS(=O)(=O)c1cc(OCC(N)=O)c(C)cc1Cl do in these assays?
S1P4 agonist: 15*; S1P3 antagonist: 13; Biofilm kill mix: 9; Pf gametocyte: -10; S1P4 antagonist: 1; S1P4 agonist cf: -2; S1P1 agonist: -4

Results for CCc1ccc(/C(C)=N/NC(=O)c2ccccn2)cc1 ?
S1P4 agonist: 12*; S1P3 antagonist: 5; Biofilm kill mix: 9; Pf gametocyte: -19; S1P4 antagonist: 6; S1P4 agonist cf: -3; S1P1 agonist: -6

How did Cc1cc(Sc2nc(NC(C)C)nc(NC(C)C)n2)nc(Cl)n1 do in these assays?
S1P4 agonist: 2; S1P3 antagonist: 11; Biofilm kill mix: 16; Pf gametocyte: -16; S1P4 antagonist: -15

How did Cc1cccc(C)c1N(Cc1ccccc1F)S(C)(=O)=O do in these assays?
S1P4 agonist: 33*; S1P3 antagonist: 3; Biofilm kill mix: 14; S1P4 antagonist: 5; S1P4 agonist cf: -2; S1P1 agonist: -2

How did O=C(CCC1CCCCC1)Nc1nccs1 do in these assays?
S1P4 agonist: 126*; S1P3 antagonist: -9; Biofilm kill mix: 18; Pf gametocyte: 8; S1P4 antagonist: -4; S1P4 agonist cf: -1; S1P1 agonist: -2

How did CC1=C(C(=O)OC2CCCCC2)C(c2ccccc2Br)NC(=O)N1 (stereo not given) do in these assays?
Pf gametocyte: 0

How did CCn1nc(C)c(NC(=O)/C=C/c2cnn(C)c2)c1C do in these assays?
S1P4 agonist: -1; S1P4 antagonist: -6

Results for Clc1ccc(C2=NN(c3ccccc3)C(c3ccco3)C2)cc1 (stereo not given) ?
S1P4 agonist: 20*; S1P3 antagonist: -18; Biofilm kill mix: 17; Pf gametocyte: 0; S1P4 antagonist: -20; S1P4 agonist cf: 14*; S1P1 agonist: 30*

Results for Cc1ccc(-c2cc(C(F)F)n3ncc(C(=O)N4CCN5CCCC5C4)c3n2)cc1 (stereo not given) ?
S1P4 agonist: 0; S1P3 antagonist: -2; S1P4 antagonist: -48

Results for CCN(CC)C(=O)Cn1c(=O)n(CCCCCC(=O)Nc2ccccc2)c(=O)c2sccc21 ?
S1P4 agonist: 12*; S1P3 antagonist: 8; Biofilm kill mix: 24; Pf gametocyte: 25; S1P4 antagonist: -7; S1P4 agonist cf: -2; S1P1 agonist: -2
